According to ChEMBL document CHEMBL4251649, “Discovery and optimization of phthalazinone derivatives as a new class of potent dengue virus inhibitors” (Eur J Med Chem, 2018):

How the values were obtained:
[1] = Cytotoxicity against human HuH7 cells assessed as reduction in cell viability after 48 hrs by MTT assay; type: cell-based, Huh-7
In short: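 The Huh7 cells were seeded and treated with compound in the same way as the antiviral assay, and viability was read by MTT reduction. CC50 is the compound concentration that lowered the readout to half of the no-compound control.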

[2] = test system: dengue virus type 2; assay: Antiviral activity against DENV2 D2Y98P infected in human HuH7 cells assessed as inhibition of viral RNA replication incubated for 48 hrs by qRT-PCR method; type: functional, organism-based; settings: Huh-7, 48 h
In short: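 Huh7 cells (4×10^4/well, 2% FBS DMEM, overnight) infected with DENV-2 D2Y98P at MOI 2 for 2 h, washed, then given compound in fresh medium; after 48 h the supernatant viral genomic RNA was extracted and quantified by one-step qRT-PCR; IC50 and IC90 were taken as 50% and 90% inhibition of RNA replication.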

[3] = Selectivity index, CC50 for human HuH7 cells to IC50 for DENV2 D2Y98P; type: toxicity; settings: read-out: Ratio CC50/IC50
In short: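 SI is calculated as CC50 (MTT cytotoxicity in Huh7) divided by IC50 (qRT-PCR of DENV-2 D2Y98P supernatant RNA, Huh7, MOI 2, 48 h).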

[4] = test system: Mus musculus; assay: Volume of distribution at steady state in CD-1 mouse at 2 mg/kg, iv; type: ADME, organism-based; settings: in vivo
In short: (§1)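 Male CD-1 mice (18–22 g, n=3/group), fasted 12 h, were given 2 mg/kg IV. Femoral-vein blood (EDTA) was collected at 3 min, 0.25, 0.75, 2, 4, 8 and 24 h. Plasma was mixed with methanol:acetonitrile (1:1), stored at -20°C, and analysed by non-compartmental methods.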

[5] = test system: Mus musculus; assay: AUClast in CD-1 mouse at 2 mg/kg, iv; type: ADME, organism-based; parameters: dose 2 mg/kg, time 0 - last, route intravenous; settings: in vivo; in short: as §1
[6] = Half life in CD-1 mouse at 10 mg/kg, po; type: ADME, organism-based; settings: in vivo
In short: (§2)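 Male CD-1 mice (18–22 g, n=3/group), fasted 12 h and fed 2 h after dosing, received 10 mg/kg orally. Femoral-vein blood (EDTA) was drawn at 0.25, 0.5, 1, 2, 4, 8 and 24 h. Plasma was mixed with methanol:acetonitrile (1:1) and stored at -20°C. Parameters came from non-compartmental analysis.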

[7] = test system: Mus musculus; assay: Half life in CD-1 mouse at 2 mg/kg, iv; type: ADME, organism-based; settings: in vivo; in short: as §1
[8] = Oral bioavailability in CD-1 mouse at 10 mg/kg; type: ADME, organism-based; settings: in vivo; in short: as §2
[9] = Tmax in CD-1 mouse at 10 mg/kg, po; type: ADME, organism-based; settings: in vivo; in short: as §2
[10] = AUClast in CD-1 mouse at 10 mg/kg, po; type: ADME, organism-based; parameters: dose 10 mg/kg, time 0 - last, route oral; settings: in vivo; in short: as §2
[11] = test system: Mus musculus; assay: Plasma clearance in CD-1 mouse at 2 mg/kg, iv; type: ADME, organism-based; settings: in vivo; in short: as §1
[12] = Cmax in CD-1 mouse at 10 mg/kg, po; type: ADME, organism-based; parameters: dose 10 mg/kg, route oral; settings: in vivo; in short: as §2

SMILES	CC50 at 48 h [1] [µM]	IC50 [2] [µM]	IC90 [2] [µM]	selectivity ratio [3]	also measured
CN(C)CCCCOC(=O)Nc1ccc(-n2nc(-c3ccc(F)cc3)c3ccccc3c2=O)cc1	21.8	1.34	12.6	16.2	
CN(C)CCCCOC(=O)Nc1ccc(Cn2nc(-c3ccc(C#N)cc3)c3ccccc3c2=O)cc1	37	0.7	7.07	52.8	
CN(C)CCCCOC(=O)Nc1ccc(Cn2nc(-c3cccnc3)c3ccccc3c2=O)cc1	68	6.32	30.2	10.7	
CN(C)CCCCOC(=O)Nc1ccc(Cn2nc(-c3cnn(C)c3)c3ccccc3c2=O)cc1	55.9	6.53	43.3	8.5	
CN(C)CCCCOC(=O)Nc1ccc(Cn2nc(-c3ccccc3C(F)(F)F)c3ccccc3c2=O)cc1	35.7	1.99	3.37	18	
CN(C)CCCCOC(=O)Nc1ccccc1Cn1nc(-c2ccc(F)cc2)c2ccccc2c1=O	48.5	2.83	13.2	17.1	
CN(C)CCCCOC(=O)Nc1ccc(Cn2nc(-c3ccccc3F)c3ccccc3c2=O)cc1	52.5	1.32	8.79	39.8	
CN(C)CCCC(=O)Nc1ccc(Cn2nc(-c3ccc(F)cc3)c3ccccc3c2=O)cc1	38.2	1	8.42	38.2	
CN(C)CCCCOC(=O)Nc1ccc(Cn2nc(-c3ccc(C(F)(F)F)cc3)c3ccccc3c2=O)cc1	3.36	1.47	6.61	2.3	
CN(C)CCCCOC(=O)Nc1ccc(Cn2nc(-c3ccccc3C#N)c3ccccc3c2=O)cc1	90.7	5.52	12.4	16.4	
CN(C)CCCCOC(=O)Nc1cccc(Cn2nc(-c3ccc(F)cc3)c3ccccc3c2=O)c1	8.51	0.64	4.65	13.3	
CN(C)CCCCOC(=O)Nc1ccc(Cn2nc(-c3cccc(C#N)c3)c3ccccc3c2=O)cc1	17.2	1.72	5.09	10	
CN(C)CCCCNC(=O)Nc1ccc(Cn2nc(-c3ccc(F)cc3)c3ccccc3c2=O)cc1	46.6			10.7	
CCCCOC(=O)Nc1ccc(Cn2nc(-c3ccc(F)cc3)c3ccccc3c2=O)cc1	19.5			14.3	
COc1ccc(-c2nn(Cc3ccc(NC(=O)OCCCCN(C)C)cc3)c(=O)c3ccccc23)cc1	20.3	1.94	5.88	10.5	
CN(C)CCCCOC(=O)Nc1ccc(Cn2nc(-c3ccccc3)c3ccccc3c2=O)cc1	16	2.68	6.09	5.99	
CC(c1ccc(NC(=O)OCCCCN(C)C)cc1)n1nc(-c2ccc(F)cc2)c2ccccc2c1=O (stereo not given)	15.2	1.27	5.57	11.9	
CN(C)CCCCOC(=O)Nc1ccc(Cn2nc(-c3ccncc3)c3ccccc3c2=O)cc1	62.7	22.9	40.9	2.7	
CN(C)CCCCOC(=O)Nc1ccc(Cn2nc(-c3cccc(C(F)(F)F)c3)c3ccccc3c2=O)cc1	11.6	0.13	1.15	89.2	Vdss [4]: 17.137 L/kg; AUClast [5]: 505 ng·h/mL; half-life [6]: 2.91 h; t1/2 [7]: 4.33 h; bioavailability [8]: 34.9%; Tmax [9]: 8 h; AUC(0-t) [10]: 883 ng·h/mL; CL [11]: 0.833 mL/min/kg; Cmax [12]: 94.5 ng/mL
COc1ccccc1-c1nn(Cc2ccc(NC(=O)OCCCCN(C)C)cc2)c(=O)c2ccccc12	44.8	1.4	5.44	32	
CN(C)CCCCOC(=O)Nc1ccc(Cn2nc(-c3ccc(F)cc3)c3ccccc3c2=O)cc1	19	0.62	4.27	30.7	
Nc1ccc(Cn2nc(-c3ccc(F)cc3)c3ccccc3c2=O)cc1	> 80	20	> 80	> 4	
COc1cccc(-c2nn(Cc3ccc(NC(=O)OCCCCN(C)C)cc3)c(=O)c3ccccc23)c1	17.6	0.34	1.58	51.8	
CN(C)CCCCOC(=O)Nc1ccc(Cn2nc(-c3cccc(F)c3)c3ccccc3c2=O)cc1	37.4	1.51	8.24	24.7	
CN(C)CCCCOC(=O)Nc1ccc(Cn2nc(-c3cncnc3)c3ccccc3c2=O)cc1	65.3	0.6	62.4	109	
